Fewer inactive variants are shown than the library holds.
B1: tRNA (parent)
chain: GUUCCGUUGGCGUAAUGGUAACGCGUCUCCCUCCUAAGGAGAAGACUGCGGGUUCGAGUCCCGUACGGAACG

Variants of: B1
Assay: yeast fitness relative to wild type (ratio to wild type); higher = fitter; tRNA-Arg(CCU), competitive growth, 37 C, YPD
How it was run: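 A pool of Saccharomyces cerevisiae strains, each with a tRNA-Arg(CCU) gene variant at the native genomic locus, was competed in YPD at 37°C for 24 hours across six parallel replicates. The variants had been chemically synthesised at a 3% per-site mutation rate over 69 sites, and gene amplicons before and after competition were read by 100-nucleotide paired-end sequencing. Darwinian fitness relative to wild type rested on changes in genotype frequencies. Genotypes required ≥ 100 starting reads, and estimates < 0.5 were set to 0.5.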

Variant	yeast fitness
GUUCCGUUGGCGUAUUGGUAACGCGUCUCCCUCCCAAGGAAAAGACUGCGGGUUCGAGUACCGUUCGGGACG	0.563
GUUCCGUUGGCGUAUUGGAAACGCGUCUCCCUCCUUAGGAGAAGACUGCGGGUACGAGUCCCGUACGGAACG	≤ 0.5
GUUCCGUUGGCGUAUUGGUAACGCGUCUCCCUCCUAAGCAGAAGACUGCGGGUUCGAGUCCCGUACGGAACG	0.597
GUUCCGUUGGCGUAUUGGUAACGCGUCUCCCUCCUAAGGAGAAGACUGCGGGUUCGAGUCCCGGACGGUACG	≤ 0.5
GUUCCGUUGGCGUAUUGGUAACGCGUCACCCUCCUAAGGAGAAGACUGCGGGUUCGAGUCCCGUACGGAACG	0.57
GUUCCGUUGGCGUAUUGGAAACGCGUCUCCCUCCUAAGGAGAAGACUGCGGGUUCGAGUCCCGUACGGAACG	0.767
GUUCCGUUGGCGUAUUGGUAACGCGUCUCCCUCCUAAGGAGAAGACUGCGGGUUCGAGUCCCGUACAGUACG	0.558
GUUCCGUUGGCGUAUUGGUAACGCGUCUCCCUCCUAACGAGAAGACUGCGCGUUCGAGUCCCGUACGGACCG	≤ 0.5
GUUCCGUUGGCGUAUUGGUAACGCGUCACCCUGCUAAGGAGAAGACUGCGGGUUCGAGUCCCGUACGGAACG	0.561
GUUCCGUUGGCGUAUUGGCAACGCGUCUCCUUCCUAAGGCGAAGACUGCGGGUUCGAGUCCCGUACGGAACG	≤ 0.5
GUUCCGUUGGCGUAUUGGCAACGCGUCUCCAUCCUAAGGACAAGACUGCGGGUUCGAGUCCCGUACGGAACG	0.596
GUUCCGUUGGCGUAUUGGCAACGCGUCUCCUUCCUAAGGCGAAGACUGCGGGUUCGUGUCCCGUACGGAACG	≤ 0.5
GUUCCGUUGGCGUAUUGGUAACGCGUCUCCCUCCUAAGGAGAAGACUGCGGGGUCGCGUCCCGUACGGUACG	0.625
GUUCCGUUGGCGUAUUGGAGACGCGUCUCCCUCCUAAGGUGAUGACUGCGGGUUCGAGUGCUGUACGGGACG	≤ 0.5
GUUCCGUUGGCGUAUUGGUAACGCGACUCCCUCCUAAGGAGAAGACUGCGGGUUCGAGUCCCGUACGGAACG	0.666
GUUCCGUUGGCGUAUUGGUAACGCGCCUCCCUCCUAAGGAGAAGACUGCGGGUUCGAGUCCCGUACGGAACG	0.81
GUUCCGUUGGCGUAUCGGUAACGCGUCUCCCUCCAAAGGAGAAAACUGCGGGUUCGAGUCCCGUACGGAACG	≤ 0.5
GUUCCGUUGGCGUAUUGGUAACGCGUCUCCCUCCUAAGGAGAAGACUCCGGGUUCGAGUCCCGUACGGAACG	0.669
GUUCCGUUGGCGUAUUGGAGACGCGUCUCCCUCCUAAGGUGAUGACUGCGGGUUCGAGUGCUGUACGCAACG	≤ 0.5

Variant	yeast fitness
GUUCCGUUGGCGUAUUGGUAACGCGUCUCCCUCCUAAGGAGAAGACUGCGGGUUCGAAUCCCGUACGGAACG	1
GUUCCGUUGGCGUAUUGGUAACGCGUCUCCCUCCUAAGGAGAAGACUGCGGGUUCGACUCCCGUACGGAACG	0.916
GUUCCGUUGGCGUAUUGGUAACGCGUCACCCUGCUAAGGAGAAGACUGCGGGUUCAAGUCCCGUACGGAACG	≤ 0.5
GUUCCGUUGGCGUAUUGGUAACGCGUCUCCCUCCUAAGGAGAAGACUGCCGGUUCGAGUUCCGUACGGAACG	≤ 0.5
GUUCCGUUGGCGUAUUGGUAACGCGUCUCCCUCCUAAAGCGAAGACUGCGGGUUCGAGUCCCGUACGGAACG	≤ 0.5
GUUCCGUUGGCGUAUUGGAAACGAGUCUCCCUCCUAAGGAGAAGACUGCGGGUUCGAGUCCCGUACGGAACG	0.641
GUUCCGUUGGCGUAUUGGUAACGCGUCACCCUCCUAAGGAGAAAACUGCGGGUUCGAGUCCCGCACGGAACG	≤ 0.5
GUUCCGUUGGCGUAUUGGUAACGCGUCACCCUGCUAAGGAGAAGACUGCGGGUUCGAGUCCCGAACGGAACG	≤ 0.5
GUUCCGUUGGCGUAUUGGUAACGCGUCACCCUCCUAAGGCGAAGAGUGCGGGUUCGAGUCCCGUACGGAACG	≤ 0.5
GUUCCGUUGGCGUAUUGGUAACGCGUCACCCUCCUAAGGAGAAGACUGUGGGUUCGAGACCCGUAAGGAACG	≤ 0.5
GUUCCGUUGGCGUAUUGGUAACGCGUCUCCCUCCUAAGAAGAAGACUGCGGGUUCGGGUCCCGUACGGAACG	≤ 0.5
GUUCCGUUGGCGUAUUGGUAACGCGUCUCCCUCCUAAGGAGAAGACUGCGGGUUCGAAUCCCGUAGGGAACG	0.943
GUUCCGUUGGCGUAUUGGUAACGCGUCUCCCUCCUAAGGAGAAGACUGCGGGUUCUAGUCCCGUACGGAACG	0.657
GUUCCGUUGGCGUAUUGGUAACGCGUCUCCCUCCUAAGGAGAAGACUGCGGGUUCCAGUCCCGUACGGAACG	0.549
GUUCCGUUGGCGUAUCGGUAACGCGUCUCCCUCCUAAGGUGAAGACUGCGGGUUCGAGUCCCGUACGGAACG	≤ 0.5
GUUCCGUUGGCGUAUUGGUAACGCGUCUCCCUCCUAAGGAGAACACUGCGGGUUCGAGUCCCGUACGCAACG	≤ 0.5
GUUCCGUUGGCGUAUUGGUAACGCGGCUCCCUCCAAAGGAAAAGACUGCGGGUUCGAGUCCCGUACGGAACG	≤ 0.5
GUUCCGUUGGCGUAUUGGUAACGCGUCACCCUGCUAAGGAGAAGACUGCGGGUUCGAGUCCCGUGCGGAACG	≤ 0.5
GUUCCGUUGGCGUAUAGGUAACGCGUGUCCCUCCUAAGGAGAAGACUGCGGGUUUGAGUCCUGUACCGAACG	≤ 0.5

— the RNAGym collection of RNA variant scans (doi:10.1126/science.aae0568)
